From PubChem BioAssay come the findings set out here.

SMILES strings stand for the structures. Active and inactive are the calls of the source.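 How the source made its calls, unless noted: active means viability at or below 30% in both replicate assays; inconclusive means viability at or below 30% in just one of the two assays; inactive means the rest.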

Assay [1] can be described thus: Her2 expression decrease, cell viability multiplex – SKBR3 breast tumor cells, AlphaScreen, ATP viability, primary screen (AID 461;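 active means Her2 level under about 52% in both replicate screens, with viability over 70% of control, limit read from the data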;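 on Her2 level: lower value means less Her2 protein in the cells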;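 on viability: percent of carrier control wells set as 100% viability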). The following applies: SKBR3 Her2 protein level, 18-24 h, measured here: SKBR3 viability, ATP luminescence, at 10 µM. (In Alpha technology, singlet oxygen from a donor bead excites a nearby acceptor bead.)
The target of assay [2] is Receptor tyrosine-protein kinase erbB-2 (Homo sapiens) (UniProt P04626). Described as above. The conditions noted are these: 18-24 h, at 10 µM, stronger effect = lower value.
Receptor tyrosine-protein kinase erbB-2 (Homo sapiens), sequence (P04626 whole entry, looked up): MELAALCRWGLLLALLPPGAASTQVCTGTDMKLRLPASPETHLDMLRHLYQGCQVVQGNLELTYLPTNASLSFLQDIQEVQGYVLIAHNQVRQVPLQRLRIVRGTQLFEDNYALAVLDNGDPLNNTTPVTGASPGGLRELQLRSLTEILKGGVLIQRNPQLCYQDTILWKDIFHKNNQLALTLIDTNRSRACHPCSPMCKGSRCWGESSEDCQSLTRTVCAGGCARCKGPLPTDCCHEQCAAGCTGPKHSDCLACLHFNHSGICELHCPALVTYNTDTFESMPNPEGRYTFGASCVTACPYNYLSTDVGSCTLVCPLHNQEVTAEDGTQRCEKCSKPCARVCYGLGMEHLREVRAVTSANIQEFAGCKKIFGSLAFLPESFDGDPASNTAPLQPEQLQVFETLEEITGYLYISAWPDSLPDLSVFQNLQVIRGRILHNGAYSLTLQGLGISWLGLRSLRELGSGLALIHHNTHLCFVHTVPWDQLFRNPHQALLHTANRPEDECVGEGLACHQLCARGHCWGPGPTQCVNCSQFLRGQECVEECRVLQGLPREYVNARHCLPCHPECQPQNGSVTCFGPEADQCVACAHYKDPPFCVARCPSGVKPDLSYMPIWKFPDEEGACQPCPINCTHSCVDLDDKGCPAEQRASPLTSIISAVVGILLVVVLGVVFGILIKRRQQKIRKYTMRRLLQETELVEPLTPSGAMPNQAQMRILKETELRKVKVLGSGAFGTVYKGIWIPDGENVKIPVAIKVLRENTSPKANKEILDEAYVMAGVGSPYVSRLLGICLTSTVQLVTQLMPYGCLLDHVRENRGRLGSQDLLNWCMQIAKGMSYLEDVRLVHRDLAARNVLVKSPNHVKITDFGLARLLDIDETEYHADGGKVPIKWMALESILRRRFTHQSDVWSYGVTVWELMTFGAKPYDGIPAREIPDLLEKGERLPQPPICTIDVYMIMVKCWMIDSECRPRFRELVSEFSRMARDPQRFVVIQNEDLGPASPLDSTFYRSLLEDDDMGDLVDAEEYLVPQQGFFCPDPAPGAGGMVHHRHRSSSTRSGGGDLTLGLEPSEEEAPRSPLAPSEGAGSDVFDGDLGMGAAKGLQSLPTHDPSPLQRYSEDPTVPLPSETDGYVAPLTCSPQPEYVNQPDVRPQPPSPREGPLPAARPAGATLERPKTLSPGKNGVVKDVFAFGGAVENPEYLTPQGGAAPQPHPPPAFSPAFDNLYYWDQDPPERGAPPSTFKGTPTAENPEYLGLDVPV
Assay [3] can be described thus: reduced viability of SK-BR-3 breast cancer cells – cell-based, 24 h, human, pilot screen (AID 572;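 active means viability at or below 10% of carrier control in both of two separate runs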;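 further: compound exposure lasted between 18 and 24 h rather than exactly 24 h; 100% = carrier-treated control wells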). The conditions noted are these: SK-BR-3 viability, CellTiter-Glo luminescence, at 10 µM, stronger effect = lower value.
Assay [4] is described as follows: HUVEC growth inhibition – cell-based, human, primary screen (AID 575).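 Further: 100% = median of untreated cell wells with 0.1% DMSO on each plate.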 The conditions noted are these: HUVEC proliferation, CellTiter-Glo luminescence, 72 h; at 10 µM; stronger effect = lower value. The procedure, abridged: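 Assay system: primary human umbilical vein endothelial cells / Buffer or medium: endothelial basal medium with 2% FBS plus growth supplements / Compound dosing: one dose, 10 µM final, 0.1% DMSO / Timing: 72 h treatment at 37 °C / Signal: CTG luminescence / Benchmarks: 32 DMSO-only cell-control wells (high), 32 MePR drug-control wells (low) per plate / Plate: collagen-coated 384-well format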
For orientation: Cellular ATP, detected with luciferase, serves as a proxy for viable cell number.

Assay [5] can be described thus: H69AR cell proliferation blockers – human, duplicate replicates, primary screen (AID 580;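 active means viability at or under a set limit in both replicates, limit being median viability minus 3 SD, cut at about 48% in these data, passing the limit was not always enough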;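 further: 100% = mean luminescence of untreated wells and 0% = no signal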). The conditions noted are these: H69AR lung tumor cells viability, ATP luminescence, 72 h; at 10 µM; stronger effect = lower value.
A short description of assay [6]: MRP1 drug-resistance reversers in H69AR cells – cell-based, doxorubicin co-treatment, pilot screen (AID 601;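 active means viability loss from added drug above about 55%, and viability with drug at most 40%, in both replicates, limit read from the data, passing the limit was not always enough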). The following applies: CellTiter-Glo, 72 h, at 10 µM; for differential viability (reversal): stronger effect = higher value.
The nature of assay [7]: yeast transport mutant growth inhibition pilot in 384-well plates, post-Golgi transport modulator project (AID 636; in the data active means inhibition above about 31%). The following applies: absorbance 615 nm, about 18 h, stronger effect = higher value.
The nature of assay [8]: growth suppression of yeast trafficking mutant, preliminary HTS, modulators of trafficking downstream of Golgi apparatus project, 1536-format plate, OD 615 nm (AID 637; in the data active means inhibition above about 30%). The conditions noted are these: yeast transport mutant growth, absorbance 615 nm, 18 h; stronger effect = higher value.
Where [9] appears, read: H69AR cells + 2 uM doxorubicin, measured here: viability with 2 uM doxorubicin, stronger effect = lower value.
Setting [10] is: H69AR cells, compound alone cytotoxicity.

What is called viability is a read-out of living cells in per cent, often relative to untreated cells. The inhibition is the drop in the measured response relative to a control, in per cent. Regarding `O=C(CSc1nnc(-c2cccs2)o1)NCC1CN(Cc2ccccc2)CCO1` (stereo not given), the viability is 99.5% in assay [1]; 99.5% (inactive) in assay [3]; 106% (inactive) in assay [4]; 85.1% (inactive) in assay [5]; 98.8% in assay [6] (setting [9]); 85.1% in assay [6] (setting [10]). Further, in assay [2], the Her2 level was 90.5% (inactive). The differential viability (reversal) in assay [6] (H69AR cells + 2 uM doxorubicin) was -13.7% (inactive). For the same compound, the inhibition was -1.69% (inactive) in assay [7] and -1.9% (inactive) in assay [8].
As to `O=C(CN(Cc1ccco1)C(=O)c1cc(=O)[nH]c2ccccc12)Nc1ccccc1Br`, the viability in assay [1] is 97%; in assay [3], 97% (inactive); in assay [4], 98.2% (inactive); in assay [5], 83.1% (inactive); in assay [6] (setting [9]), 74%; in assay [6] (setting [10]) it was 83.1%. Also, the Her2 level in assay [2] is 79.5% (inactive). In addition, the differential viability (reversal) in assay [6] (H69AR cells + 2 uM doxorubicin) is 9.09% (inactive). Besides, the inhibition was -4.4% (inactive) in assay [7] and -0.33% (inactive) in assay [8].
For the compound `CCC(C(=O)Nc1ncccn1)(C(F)(F)F)C(F)(F)F`, the viability in assay [1] is 86.5%; in assay [3], 86.5% (inactive); in assay [4], 95.7% (inactive); in assay [5], 103% (inactive); in assay [6] (setting [9]), 94.6%; in assay [6] (setting [10]) it was 103%. The Her2 level in assay [2] was 99% (inactive). For the same compound, the differential viability (reversal) in assay [6] (H69AR cells + 2 uM doxorubicin) was 8.62% (inactive). The inhibition in assay [7] is 0.27% (inactive); in assay [8], 0.82% (inactive).
Turning to `Cc1ccc(-c2nnc(-c3ccc(Br)cc3)o2)o1`, the viability in assay [1] was 100%; in assay [3] it was 100% (inactive); in assay [4], 99.9% (inactive); in assay [5], 86.1% (inactive); in assay [6] (setting [9]), 84.5%; in assay [6] (setting [10]), 86.1%. In addition, the Her2 level in assay [2] is 93.5% (inactive). Besides, the differential viability (reversal) in assay [6] (H69AR cells + 2 uM doxorubicin) is 1.58% (inactive). Besides, the inhibition in assay [7] is -5.87% (inactive); in assay [8], -1.64% (inactive).
Turning to `COc1ccccc1NC(=O)CSc1nnc(-c2ccncc2)o1`, the viability in assay [1] was 108%; in assay [3] it was 108% (inactive); in assay [4], 111% (inactive); in assay [5] it was 93.8% (inactive); in assay [6] (setting [9]), 91.2%; in assay [6] (setting [10]) it was 93.8%. The Her2 level in assay [2] was 96% (inactive). Further, the differential viability (reversal) in assay [6] (H69AR cells + 2 uM doxorubicin) was 2.67% (inactive). Moreover, the values for the inhibition in assay [7] and in assay [8] were 0.91% (inactive) and -4.33% (inactive), respectively.
On to `CCN(CC)C(=O)c1sc2nc(-c3cccs3)cc(-c3cccs3)c2c1N`, for which the viability in assay [1] was 102%; in assay [3], 102% (inactive); in assay [4], 76.2% (inactive); in assay [5], 71.8% (inactive); in assay [6] (setting [9]), 84.5%; in assay [6] (setting [10]) it was 71.8%. Also, the Her2 level in assay [2] was 88.5% (inactive). Further, the differential viability (reversal) in assay [6] (H69AR cells + 2 uM doxorubicin) is -12.7% (inactive). In addition, the inhibition is -4.67% (inactive) in assay [7] and 21% (inactive) in assay [8].
On to `Cc1ccc2cc(C(c3nnnn3CC3CCCO3)N3CCc4ccccc4C3)c(=O)[nH]c2c1` (stereo not given), for which the viability was 87% in assay [1]; 87% (inactive) in assay [3]; 105% (inactive) in assay [4]; 100% (inactive) in assay [5]; 102% in assay [6] (setting [9]); 100% in assay [6] (setting [10]). The Her2 level in assay [2] was 82% (inactive). The differential viability (reversal) in assay [6] (H69AR cells + 2 uM doxorubicin) is -2.15% (inactive). Besides, the inhibition in assay [7] is -3.84% (inactive); in assay [8], -6.83% (inactive).
Regarding `Cc1nn(C)cc1/C=N/O`, the viability in assay [1] is 100%; in assay [3] it was 100% (inactive); in assay [4], 95.8% (inactive); in assay [5] it was 104% (inactive); in assay [6] (setting [9]), 96.5%; in assay [6] (setting [10]), 104%. Besides, the Her2 level in assay [2] was 105% (inactive). Moreover, the differential viability (reversal) in assay [6] (H69AR cells + 2 uM doxorubicin) is 7.1% (inactive). In addition, the results for the inhibition in assay [7] and in assay [8] were -7.47% (inactive) and 1.45% (inactive), respectively.
For the compound `c1ccc(-c2csc(N3CCCCCC3)n2)cc1`, the viability was 91.5% in assay [1]; 91.5% (inactive) in assay [3]; 104% (inactive) in assay [4]; 100% (inactive) in assay [5]; 85.6% in assay [6] (setting [9]); 100% in assay [6] (setting [10]). Moreover, the Her2 level in assay [2] was 104% (inactive). In addition, in assay [6] (H69AR cells + 2 uM doxorubicin), the differential viability (reversal) is 14.9% (inactive). Besides, the figures for the inhibition in assay [7] and in assay [8] were -0.27% (inactive) and -4.35% (inactive), respectively.
Turning to `COc1ccc(C2C(C(C)=O)=C(O)C(=O)N2C)c(OC)c1` (stereo not given), the viability is 102% in assay [1]; 102% (inactive) in assay [3]; 109% (inactive) in assay [4]; 114% (inactive) in assay [5]; 91.7% in assay [6] (setting [9]); 114% in assay [6] (setting [10]). The Her2 level in assay [2] is 104% (inactive). Besides, in assay [6] (H69AR cells + 2 uM doxorubicin), the differential viability (reversal) was 22.1% (inactive). For the same compound, the inhibition in assay [7] is 1.3% (inactive); in assay [8], -0.83% (inactive).
`CCCC(=O)Nc1ccc(NC(=O)c2ccccc2OC)cn1`: the viability in assay [1] was 94.5%; in assay [3], 94.5% (inactive); in assay [4], 100% (inactive); in assay [5] it was 92.9% (inactive); in assay [6] (setting [9]) it was 86.9%; in assay [6] (setting [10]), 92.9%. In addition, the Her2 level in assay [2] is 101% (inactive). In addition, in assay [6] (H69AR cells + 2 uM doxorubicin), the differential viability (reversal) was 5.96% (inactive). Besides, the figures for the inhibition in assay [7] and in assay [8] were -1.17% (inactive) and -4.43% (inactive), respectively.
Regarding `CCOC(=O)C1=C(CSc2nc(C)cc(C)c2C#N)OC(N)=C(C#N)C1c1cccs1` (stereo not given), the viability was 108% in assay [1]; 108% (inactive) in assay [3]; 78.5% (inactive) in assay [4]; 83.1% (inactive) in assay [5]; 74.5% in assay [6] (setting [9]); 83.1% in assay [6] (setting [10]). Moreover, the Her2 level in assay [2] was 85.5% (inactive). Further, the differential viability (reversal) in assay [6] (H69AR cells + 2 uM doxorubicin) was 8.64% (inactive). The inhibition is -5.33% (inactive) in assay [7] and 0.16% (inactive) in assay [8].
`COc1ccc(C)cc1S(=O)(=O)N(C)CC(=O)Nc1ccc2c(c1)OCO2`: the viability in assay [1] was 129%; in assay [3], 129% (inactive); in assay [4] it was 92.7% (inactive); in assay [5] it was 89.2% (inactive); in assay [6] (setting [9]), 88.1%; in assay [6] (setting [10]), 89.2%. Also, in assay [2], the Her2 level is 98% (inactive). The differential viability (reversal) in assay [6] (H69AR cells + 2 uM doxorubicin) was 1.07% (inactive). Besides, the inhibition is -4.67% (inactive) in assay [7] and -4.92% (inactive) in assay [8].
`O=C(NC1CCCCCC1)C1CCCN(S(=O)(=O)c2cccs2)C1` (stereo not given): the viability in assay [1] was 90%; in assay [3], 90% (inactive); in assay [4] it was 101% (inactive); in assay [5], 105% (inactive); in assay [6] (setting [9]), 87.8%; in assay [6] (setting [10]), 105%. The Her2 level in assay [2] is 118% (inactive). In addition, the differential viability (reversal) in assay [6] (H69AR cells + 2 uM doxorubicin) was 17.6% (inactive). Also, the inhibition in assay [7] was -0.92% (inactive); in assay [8] it was -6.5% (inactive).
In the case of `CCc1nnc(NC(=O)c2ccc(-c3cccc(C(F)(F)F)c3)o2)s1`, the viability is 102% in assay [1]; 102% (inactive) in assay [3]; 102% (inactive) in assay [4]; 91.4% (inactive) in assay [5]; 80.2% in assay [6] (setting [9]); 91.4% in assay [6] (setting [10]). In addition, the Her2 level in assay [2] is 130% (inactive). Further, in assay [6] (H69AR cells + 2 uM doxorubicin), the differential viability (reversal) is 11.2% (inactive). Besides, the inhibition is -5.6% (inactive) in assay [7] and -4.03% (inactive) in assay [8].
For the compound `CCN(CC)S(=O)(=O)c1ccc(C(=O)N2CCN=C2SCc2cccnc2)cc1`, the viability in assay [1] is 82.5%; in assay [3] it was 82.5% (inactive); in assay [4] it was 79.7% (inactive); in assay [5], 84.5% (inactive); in assay [6] (setting [9]), 88.5%; in assay [6] (setting [10]), 84.5%. Also, in assay [2], the Her2 level was 95.5% (inactive). Besides, in assay [6] (H69AR cells + 2 uM doxorubicin), the differential viability (reversal) is -3.98% (inactive). For the same compound, the inhibition was -3.38% (inactive) in assay [7] and -3.02% (inactive) in assay [8].
